Assay type in all cases: functional
The nature of assay [1]: Competitive inhibition of Cu2-amyloid beta (1 to 20) complex-induced DTBC oxidation by spectrophotometry. The method in brief: (§1)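 Cu(II)–Aβ complex formed just before assay by mixing stoichiometric Cu(II) and peptide at μM level in the reaction solution. Several concentrations of DTBC or THB substrate are incubated with a constant Cu(II)–Aβ concentration in 0.1 M HEPES, pH 7.4, 25 °C. Ki is obtained from Lineweaver–Burk analysis assuming competitive inhibition.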

Assay [2] can be described thus: Competitive inhibition of Cu2-amyloid beta (1 to 16) complex-induced DTBC oxidation by spectrophotometry. The gist of the method:
as §1

The nature of assay [3]: Competitive inhibition of Cu2-amyloid beta (1 to 20) complex-induced THB oxidation by spectrophotometry. The method in brief:
as §1

Assay [4] in a line: Inhibition of Cu2-amyloid beta (1 to 16) complex-induced dopamine oxidation by spectrophotometry. The gist of the method:
(§2)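 Cu(II)–Aβ prepared fresh from stoichiometric Cu(II) and peptide at μM level. Dopamine oxidation (1.0 mM for inhibition plots; varied for Lineweaver–Burk) is catalysed by 2.0 μM Cu–Aβ1-40, 3.0 μM Cu–Aβ1-16, or 3.0 or 17.0 μM Cu–Aβ1-20, in 0.1 M HEPES pH 7.4, 25 °C. Inhibitor is titrated to give IC50. Ki comes from a 1/v vs 1/[dopamine] plot, competitive model.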

The nature of assay [5]: Inhibition of Cu2-amyloid beta (1 to 40) complex-induced dopamine oxidation by spectrophotometry. The gist of the method:
as §2

Assay [6] can be described thus: Competitive inhibition of full-length Cu2-amyloid beta (1 to 40) complex-induced dopamine oxidation by Lineweaver-Burk plot analysis. The method in brief:
as §2

Assay [7] can be described thus: Inhibition of Cu2-amyloid beta (1 to 20) complex-induced dopamine oxidation by spectrophotometry. The method in brief:
as §2

Assay [8] can be described thus: Inhibition of Cu2-amyloid beta (1 to 16) complex-induced DTBC oxidation by spectrophotometry. The method in brief:
as §1

Assay [9] is described as follows: Inhibition of Cu2-amyloid beta (1 to 16) complex-induced THB oxidation by spectrophotometry. The method in brief: as §1

Among the data in ChEMBL document CHEMBL1909634, “Vitamin B6s inhibit oxidative stress caused by Alzheimer's disease-related Cu(II)-β-amyloid complexes-cooperative action of phospho-moiety” (Bioorg Med Chem Lett, 2011) are Ki and IC50 values, retold here.

SMILES strings stand for the structures. Structures can show the parent of a compound that is named as a salt.

Regarding `Cc1ncc(COP(=O)(O)O)c(C=O)c1O` [PYRIDOXAL PHOSPHATE ANHYDROUS], the Ki in [1] stood at 0.2 mM; in assay [2], 0.13 mM.
Regarding `Cc1ncc(CO)c(C=O)c1O` [PYRIDOXAL], the results for the Ki in [1], in assay [3] and in [2] were 1.12 mM, 2.8 mM and 0.67 mM, respectively.
Consider `Cc1ncc(CO)c(CN)c1O` [PYRIDOXAMINE], for which the IC50 in assay [4], in assay [5] and in assay [7] was 7 mM in each case. Besides, the Ki in assay [6] amounted to 1.42 mM; in assay [7], 1.4 mM.
In the case of `Cc1ncc(CO)c(CO)c1O` [PYRIDOXINE HYDROCHLORIDE], the Ki in assay [8] was 5.05 mM; in [4] it was 5.56 mM; in assay [9] it was 8.67 mM; in [7], 8.29 mM.
